From PubChem
An excerpt weighted towards active compounds, which were near 2.7% of everything screened.
HTRA1 inh: inhibitors of human serine peptidase HTRA1; actives 0.5% (n = 340,000); AID 504803; inhibition, % at 5.96 µM; recombinant HTRA1, FP-rhodamine activity-based probe, fluorescence polarization; in the data active means inhibition above about 36%;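 further: 0% = enzyme with DMSO and 100% = wells lacking enzyme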
TCR-CD3 inh: blocks the human TCR-CD3 interaction | TAMRA-labeled TCR probe fluorescence, biochemical | inhibition, % at 9.4 µM | actives 0.37% (n = 360,000) | AID 651800; in the data active means inhibition above about 19%;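 further: recombinant mutant TCR 2C K166C tagged with TAMRA read by polarization; 0% = receptor in buffer alone and 100% = receptor with positive control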
ABHD4 inh: inhibitors of mouse ABHD4; AID 720543; actives 0.54% (n = 370,000); inhibition, % at 8.92 µM; purified mABHD4, FP-Rh probe fluorescence polarization;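 active means inhibition exceeding the mean over every tested compound plus 3 SD, cut at about 30% in these data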;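 further: 0% = plate median of compound wells and 100% = S159A mutant with DMSO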
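Test system: mABHD4 protein | Buffer or medium: HEPES pH 7.0 buffer, 150 mM NaCl, 0.01% Pluronic F-127 | Probe or stimulus: FP-Rh fluorescent activity-based probe, added after compound pre-incubation | Timing: Pre-incubation 45 min, probe exposure 60 min, at 25 °C | Technique: Fluorescence polarization, excitation 525 nm, emission 598 nm, BODIPY TMR filters | Repeats: Single well per compound (singlicate)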
SIAE primary: blocks human sialic acid acetylesterase. actives 0.69% (n = 370,000). inhibition, % at 9.66 µM. Q9HAT2. SIAE FP-Rh probe binding, fluorescence polarization;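 active means inhibition above a cutoff: mean of compounds within the control limits plus 3 SD of those, cut at about 17% in these data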;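 further: 0% = plate median of compound wells and 100% = probe without SIAE protein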
Target sequence (Q9HAT2 whole entry, looked up): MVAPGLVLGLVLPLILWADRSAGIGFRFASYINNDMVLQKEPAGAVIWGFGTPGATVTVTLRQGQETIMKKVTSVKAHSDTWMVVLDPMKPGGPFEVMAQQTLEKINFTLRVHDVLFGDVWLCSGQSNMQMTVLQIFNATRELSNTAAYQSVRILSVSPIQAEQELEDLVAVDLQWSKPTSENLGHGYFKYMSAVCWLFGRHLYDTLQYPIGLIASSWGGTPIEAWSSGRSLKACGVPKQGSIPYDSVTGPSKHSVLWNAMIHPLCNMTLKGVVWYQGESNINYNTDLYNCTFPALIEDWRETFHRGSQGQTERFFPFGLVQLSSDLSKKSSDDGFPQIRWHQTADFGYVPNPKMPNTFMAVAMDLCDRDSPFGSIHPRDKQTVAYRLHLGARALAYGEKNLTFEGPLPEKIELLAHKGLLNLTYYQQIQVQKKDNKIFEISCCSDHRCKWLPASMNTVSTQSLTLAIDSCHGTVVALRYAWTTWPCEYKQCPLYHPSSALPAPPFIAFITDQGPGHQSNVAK
PRMT1 inh: blocks human protein arginine methyltransferase 1; Q99873; recombinant PRMT1, activity-based probe fluorescence polarization; inhibition, % at 2.79 µM; actives 1.3% (n = 370,000);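 active means inhibition above about 21% made by adding two undisclosed values, limit read from the data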
HTRA1 inh conf: confirmation of human HTRA1 inhibitors. inhibition, % at 5.96 µM. actives 66% (n = 1,600). shares compounds with HTRA1 inh. recombinant HTRA1, FP-rhodamine activity-based probe, fluorescence polarization;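 active means mean inhibition over three repeats above a set limit taken from the earlier primary screen, cut at about 37% in these data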;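 further: 0% = HTRA1 with DMSO and 100% = wells lacking HTRA1; inhibitors block probe binding so polarization drops and inhibition rises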
The depositor's hits bear a star; . = not tested or not shown; + = active, no number.

SMILES | HTRA1 inh | TCR-CD3 inh | ABHD4 inh | SIAE primary | PRMT1 inh | HTRA1 inh conf
Cc1cc(C)nc(Nc2ccc(N3CCCC3)cc2)n1 | 40.4* | 5.0 | 17.7 | 1.3 | 3.8 | 40.1*
Oc1ccc(/C=N/N2CCN(C3c4ccccc4-c4ccccc43)CC2)cc1O | 37.6* | 13.1 | 29.2 | 4.5 | 3.8 | +
CCCn1c(CNc2ccccc2O)nc2ccccc21 | 44.2* | -4.6 | 26.8 | 6.2 | 4.5 | 59.3*
NC(=O)c1cc2c3ccccc3ccn2c1-c1ccccc1 | 42.1* | -4.6 | -6.4 | 5.9 | 11.9 | 28.8
C(=N\NC1=Nc2cccc3cccc1c23)/c1ccccn1 | 49.0* | 3.5 | 21.2 | -2.3 | -3.1 | 50.0*
CCCCCCCCCCCCC/C=C/[C@@H](O)[C@@H](N)CO | 37.6* | 10.5 | 20.1 | -1.3 | -4.7 | 67.4*
CC(C)(C)S(=O)(=O)N1C[C@H]2CC(=O)C=C2[C@@H]1CCO | . | -6.2 | 6.2 | 0.6 | -2.9 | .
COc1ccccc1Oc1ccc(S(=O)(=O)N2CCCCC2)cc1NC(=O)CCNC(C)=O | 4.6 | -5.3 | -4.1 | 1.0 | -1.0 | .
Cc1ncc(CN2CCCC(C(=O)Nc3ccc(-c4cccc(F)c4)cc3)C2)n1C (centres undefined) | -0.6 | 10.0 | 2.5 | 0.3 | -6.4 | .
Cc1ccc2c(c1)c1c(n2C)C(C(N)=O)CCC1 (centres undefined) | 3.2 | 10.4 | 5.3 | 1.2 | 1.5 | .
O=C(COC(=O)c1ccc(F)cc1)Nc1ccccc1N1CCOCC1 | 6.7 | 1.4 | -0.2 | 11.4 | -2.0 | .
CCOC(=O)[C@]12CCC=C1N(Cc1ccc3c(c1)OCO3)C(=O)[C@H](CC(=O)NCc1ccc(C)o1)C2 | . | -4.7 | -9.6 | 3.8 | 18.2 | .
CC(C)N(C)c1ncnc2c1ncn2[C@H]1CN(Cc2cccs2)C[C@@H](CO)O1 | . | -1.1 | -1.9 | 1.2 | 2.0 | .
CCCCCCCCCCCCCCCC[N+](C)(C)Cc1ccc(F)cc1 | 64.0* | 4.1 | 43.9* | -4.2 | -1.1 | 63.6*
Cn1nc(C(C)(C)C)cc1C(=O)N1CCCC(c2cc(C(=O)NCc3ccccc3)no2)C1 (centres undefined) | . | 1.7 | 3.1 | -3.6 | -1.9 | .
COc1cc(C(=O)Oc2c(CN3CCOCC3)cc(Cl)c3cccnc23)cc(OC)c1OC | 50.0* | . | . | . | . | 71.4*
OC1CCC2CN3CCc4c([nH]c5ccccc45)C3CC2C1 (centres undefined) | . | -0.5 | 8.5 | 3.9 | 5.4 | .
N#CC1(C#N)C(C(N)=O)C1c1ccccc1 (centres undefined) | 4.7 | -0.1 | 7.0 | -1.8 | 3.0 | .
O=C(COC(=O)c1nc(Cl)ccc1Cl)Nc1ncc(Cl)cc1Cl | 63.3* | -0.4 | -2.4 | 8.4 | 2.4 | 6.0
COC(=O)C1=C(C)NC(=O)/C1=C\c1cc(C)n(-c2cccc(C)c2)c1C | 51.9* | 3.0 | 21.8 | 5.0 | 6.3 | 38.2*
CN1OC[C@@H]2CN[C@H](c3ccc(N4CCCCC4)cc3)C[C@@H]21 | . | 1.3 | -3.2 | 6.0 | -0.5 | .
O=C1ON=C(c2ccccc2)/C1=C\c1ccco1 | 3.8 | -14.1 | -26.2 | -4.0 | 17.1 | .
CC(C)c1cccc(C(C)C)c1NC(=O)OC1CCCCC1 | . | 6.4 | 5.2 | -2.6 | -2.3 | .
Cc1ccc(Sc2ncccc2N)cc1 | . | 7.4 | 6.9 | 1.8 | 4.2 | .
CN(C)CCNc1ccc(CO)c2sc3ccc(O)cc3c(=O)c12 | 4.0 | -1.7 | 3.6 | 7.7 | 3.9 | .
SMILES | HTRA1 inh | TCR-CD3 inh | ABHD4 inh | SIAE primary | PRMT1 inh | HTRA1 inh conf
COc1ccc(C(=O)Oc2ccc3oc(=O)sc3c2)cc1 | 45.4* | 1.3 | -11.6 | -24.6 | 75.7* | 6.4
O=C1CC(Nc2ccc(N3CCOCC3)cc2)C(=O)N1c1cccc(C(F)(F)F)c1 (centres undefined) | 60.8* | . | . | . | . | 13.6
CCC(C)NC(=O)c1cn(-c2cccc(OC)c2)c(=O)c2ccccc12 (centres undefined) | -0.8 | 1.5 | 1.5 | -5.8 | -6.9 | .
Oc1c(CN2CCCCC2)ccc2cccnc12 | 73.5* | 13.1 | 21.9 | 6.9 | 2.6 | 69.1*
CN(C)C1CCN(Cc2cc(COCc3ccccc3)c3cccnc3c2O)C1 (centres undefined) | 53.7* | . | . | . | . | 76.2*
Cc1cc(N=Nc2ccc(C)c(N=Nc3cc(C)c(N)cc3N)c2)c(N)cc1N | 76.8* | 2.4 | 26.7 | 10.6 | 4.0 | 73.7*
CCOC(=O)c1c(C)oc2c1c(C=NCc1ccccn1)c(O)c1ccccc12 | 43.5* | 1.5 | 34.3* | 17.9* | 21.4* | 60.4*
Cc1cc(C)nc(Nc2ccc(N3CCOCC3)cc2)n1 | 14.5 | -0.6 | 2.2 | 2.7 | -0.4 | .
COc1cc(C(C(=O)NC(C)(C)C)N(C(=O)CNC(=O)c2cccs2)c2ccc(C(C)C)cc2)cc(OC)c1OC (centres undefined) | 39.3* | -6.7 | 5.3 | 4.7 | 4.1 | 48.9*
Cc1c(OCC(=O)N[C@H](C(=O)O)c2ccccc2)ccc2c3c(c(=O)oc12)CCCC3 | -2.5 | 4.0 | 2.9 | -4.9 | 1.6 | .
Cc1ccsc1C(=O)N1CC=C(c2ccccc2)CC1 | -1.0 | -11.4 | 4.8 | 3.3 | 2.4 | .
CCOC(=O)c1cc2c(=Cc3ccc(N(C)C)cc3)c3ccccc3n2[n+]1C | 45.7* | -22.1 | -68.2 | -45.0 | 3.2 | 1.8
Cc1cc2nc(-c3ccccc3)c(Cc3cccc(Cl)c3)n2c(C)c1Br | . | -6.3 | -17.0 | 2.2 | 3.3 | .
Oc1cccc2ccc(/C=C/c3ccccc3Br)nc12 | 51.6* | -5.7 | -2.6 | -12.9 | 7.4 | 44.8*
Oc1c(Cl)cc(Cl)cc1/C=C/c1ccc2cccc(O)c2n1 | 36.8* | -1.9 | 7.1 | 0.9 | 0.3 | 47.9*
Cc1cc2ccccc2n1CCNC(=O)C1CCCCC1 | 36.3* | 15.6 | 11.6 | -5.7 | -1.9 | 0.8
COC(=O)CCC(=O)OC1(C)C(=O)C2=CN(C3CCCC3)C(c3ccc(OC)cc3)=CC2=C(Br)C1=O (centres undefined) | 61.0* | -3.9 | 9.4 | 6.2 | 3.8 | 52.4*
O=C(O)c1ccc(N/N=C/c2ccc(-c3ccccc3)cc2)cc1 | -12.6 | 2.4 | 26.8 | 16.5 | 4.1 | .
CC(C)c1ccc(C2CC(=O)N3CN(Cc4ccco4)CSC3=C2C#N)cc1 (centres undefined) | -14.9 | 3.6 | -0.5 | 0.7 | 19.1 | .
CC(C)NC(=S)N/N=C/c1cc(Br)ccc1O | 37.2* | 9.4 | 7.5 | 16.5 | 2.6 | 49.0*
Cc1ccc2ccccc2[n+]1CCCS(=O)(=O)[O-] | 0.7 | 0.3 | -3.3 | 2.0 | 2.1 | .
O=C(/C=C/c1ccco1)Oc1cc(Br)cc(/C=N/NC(=O)c2ccccc2O)c1 | 84.3* | 11.7 | 15.4 | 3.2 | 9.8 | 142.6*
NC(=O)/C(=N\OC(=O)c1ccco1)c1nc(-c2ccc(Br)cc2)cs1 | 66.5* | 3.8 | 13.7 | -41.4 | -1.6 | 46.9*
